Legend:
[1] = Tmax in mouse at 10 mg/kg, po; assay type: ADME, organism-based; conditions: in vivo
How it was run: (§1)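 Single-dose PK in mice, Sprague Dawley rats and beagle dogs, given i.v. (1 mg/kg) or p.o. (10 mg/kg mice and rats; 5 mg/kg dogs). AUC0-t, T1/2, Tmax and oral bioavailability (F) derived from plasma profiles.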

[2] = Inhibition of LMNA fused TRKA V573M mutant (unknown origin) transfected in mouse BaF3 cells assessed as reduction in phosphorylation at Y490 residue after 2 hrs by Western blot analysis; conditions: Homo sapiens, BaF3, 2 h
[3] = Antitumor activity against human […] cells xenografted in nude mouse assessed as tumor growth inhibition at 80 mg/kg, po administered once daily for 10 days relative to control; assay type: functional; conditions: KM12-Luc, 240 h, time 10 day, read-out: TGI
How it was run: (§2)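 Nu/nu mice given 5 million KM-12-LUC cells in DMEM, 1:1 with matrigel, injected subcutaneously into the right flank; oral gavage started at tumor size 150–200 mm³, 5 mice per group, compound in 0.5% methylcellulose/0.4% Tween 80 in ddH₂O; body weight and tumor volume [(W²×L)/2] measured daily; TGI versus vehicle.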

[4] = Apparent volume of distribution in Sprague-Dawley rat at 1 mg/kg, iv; assay type: ADME, organism-based; conditions: in vivo, read-out: Vz
[5] = Toxicity in mouse xenografted with mouse BAF3 cells harboring TEL fused TRKB assessed as effect on body weight at 40 to 80 mg/kg, po administered once daily for 10 days; assay type: organism-based; conditions: in vivo, 240 h, dose 40-80 mg/kg/day, time 10 day
How it was run: (§3)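 nu/nu mice were given subcutaneous right-flank implants in 1:1 DMEM/matrigel: 1 million BaF3 fusion cells or 5 million KM-12-LUC cells. Oral gavage started at 150–200 mm3 (xenograft) or 200–400 mm3 (allograft). Dosing used 40 or 80 mg/kg in HKI vehicle (0.5% methylcellulose/0.4% Tween 80 in ddH2O), with 5 mice per group. Body weight was recorded daily and behaviour observed.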

[6] = Half life in Beagle dog at 1 mg/kg, iv; assay type: ADME, organism-based, Canis lupus familiaris; conditions: in vivo
[7] = Inhibition of LMNA fused TRKA F589L mutant (unknown origin) transfected in mouse BaF3 cells assessed as reduction in phosphorylation at Y490 residue after 2 hrs by Western blot analysis; conditions: Homo sapiens, BaF3, 2 h
BaF3 [8] = experiment: Antitumor activity against mouse BAF3 cells harboring TEL fused TRKC allografted in nude mouse assessed as tumor growth inhibition at 40 mg/kg, po administered once daily for 10 days relative to control; assay type: functional; conditions: 240 h, time 10 day, read-out: TGI
How it was run: (§4)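 Nu/nu mice given 1 million BaF3 cells (TEL-TRKA, TEL-TRKB, TEL-TRKC, LMNA-TRKA-F589L or LMNA-TRKA-G667S) in DMEM, 1:1 with matrigel, injected subcutaneously into the right flank; oral gavage began at 200–400 mm³, 5 mice per group, compound in 0.5% methylcellulose/0.4% Tween 80 in ddH₂O, 10 days; tumor volume [(W²×L)/2] and body weight recorded daily; TGI versus vehicle.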

[9] = AUC (0 to t) in Sprague-Dawley rat at 10 mg/kg, po; assay type: ADME, organism-based; design: dose 10 mg/kg; conditions: in vivo
How it was run: (§5)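 Intravenous and oral arms were run in parallel in each species (mice, Sprague Dawley rats, beagle dogs). Exposure is reported as AUC0-t in ng/mL·h.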

[10] = Toxicity in mouse xenografted with mouse BAF3 cells harboring TEL fused TRKA assessed as effect on animals behaviour at 40 to 80 mg/kg, po administered once daily for 10 days; assay type: organism-based; conditions: in vivo, 240 h, dose 40-80 mg/kg/day, time 10 day; how it was run: as §3
[11] = target: Platelet-derived growth factor receptor beta (Homo sapiens, UniProt P09619); experiment: Inhibition of human PDGFR beta by Z-LYTE or ADP-Glo assay
How it was run: (§6)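 Purified kinase proteins tested biochemically in Z'LYTE or ADP-Glo format.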

[12] = Cmax in Beagle dog at 5 mg/kg, po; assay type: ADME, organism-based, Canis lupus familiaris; design: route oral, dose 5 mg/kg; conditions: in vivo
BaF3 [13] = experiment: Antitumor activity against mouse BAF3 cells harboring LMNA fused TRKA-F589L mutant allografted in nude mouse assessed as tumor growth inhibition at 80 mg/kg, po administered once daily for 10 days relative to control; assay type: functional; conditions: 240 h, time 10 day, read-out: TGI; how it was run: as §4
BaF3 [14] = experiment: Inhibition of LMNA fused TRKA G667S mutant (unknown origin) transfected in mouse BAF3 cells assessed as growth inhibition after 72 hrs by CCK8 assay; assay type: cell-based; conditions: Homo sapiens
[15] = Tmax in Beagle dog at 5 mg/kg, po; assay type: ADME, organism-based, Canis lupus familiaris; conditions: in vivo; how it was run: as §1
KM12-Luc = experiment: Antitumor activity against human […] cells xenografted in nude mouse assessed as tumor growth inhibition administered orally once daily for 10 days relative to control; assay type: functional, cell-based; conditions: dose 40-80 mg/kg/day, time 10.0 day; how it was run: as §2
[16] = Half life in mouse at 10 mg/kg, po; assay type: ADME, organism-based; conditions: in vivo
[17] = target: VEGFR2 (vascular endothelial growth factor receptor 2), wild type, TEL fusion (Homo sapiens, UniProt P35968); experiment: Inhibition of wild type TEL fused VEGFR2 (unknown origin) transfected in mouse BAF3 cells assessed as growth inhibition after 72 hrs by CCK8 assay; assay type: cell-based; conditions: mouse BaF3 cells transfected with wild type TEL-fused VEGFR2
[18] = target: T1, High affinity nerve growth factor receptor (Homo sapiens, UniProt P04629); experiment: Inhibition of human TRKA by Z-LYTE or ADP-Glo assay; how it was run: as §6
[19] = AUC (0 to t) in mouse at 10 mg/kg, po; assay type: ADME, organism-based; design: dose 10 mg/kg; conditions: in vivo; how it was run: as §5
BaF3 [20] = experiment: Antitumor activity against mouse BAF3 cells harboring TEL fused TRKA allografted in nude mouse assessed as tumor growth inhibition at 80 mg/kg, po administered once daily for 10 days relative to control; assay type: functional; conditions: 240 h, time 10 day, read-out: TGI; how it was run: as §4
[21] = target: T1, High affinity nerve growth factor receptor; experiment: Inhibition of TEL fused wild type TRKA (unknown origin) transfected in mouse BaF3 cells assessed as reduction in phosphorylation at Y490 residue after 2 hrs by Western blot analysis; assay type: cell-based
How it was run: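 Isogenic BaF3 lines, made in-house, grown in RPMI 1640 with 10% FBS and 1% penicillin/streptomycin at 37 °C under 5% CO2. Serially diluted compound added for 2 h. Cells collected and lysed, and lysates analysed by western blotting for phospho-TRK. EC50 derived from the blots.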

[22] = Apparent clearance in mouse at 1 mg/kg, iv; assay type: ADME, organism-based; conditions: in vivo
[23] = Cmax in Sprague-Dawley rat at 1 mg/kg, iv; assay type: ADME, organism-based; design: route intravenous, dose 1 mg/kg; conditions: in vivo
BaF3 [24] = experiment: Inhibition of LMNA fused TRKA V573M mutant (unknown origin) transfected in mouse BAF3 cells assessed as growth inhibition after 72 hrs by CCK8 assay; assay type: cell-based; conditions: Homo sapiens
[25] = Toxicity in mouse xenografted with mouse BAF3 cells harboring TEL fused TRKC assessed as effect on body weight at 40 to 80 mg/kg, po administered once daily for 10 days; assay type: organism-based; conditions: in vivo, 240 h, dose 40-80 mg/kg/day, time 10 day; how it was run: as §3
[26] = target: Mast/stem cell growth factor receptor Kit (Homo sapiens, UniProt P10721); experiment: Inhibition of human KIT by Z-LYTE or ADP-Glo assay; how it was run: as §6
BaF3 [27] = experiment: Antitumor activity against mouse BAF3 cells harboring TEL fused TRKC allografted in nude mouse assessed as tumor growth inhibition administered orally once daily for 10 days; assay type: functional, cell-based; conditions: dose 40-80 mg/kg/day, time 10.0 day; how it was run: as §4

T1 sequence (P04629 whole entry): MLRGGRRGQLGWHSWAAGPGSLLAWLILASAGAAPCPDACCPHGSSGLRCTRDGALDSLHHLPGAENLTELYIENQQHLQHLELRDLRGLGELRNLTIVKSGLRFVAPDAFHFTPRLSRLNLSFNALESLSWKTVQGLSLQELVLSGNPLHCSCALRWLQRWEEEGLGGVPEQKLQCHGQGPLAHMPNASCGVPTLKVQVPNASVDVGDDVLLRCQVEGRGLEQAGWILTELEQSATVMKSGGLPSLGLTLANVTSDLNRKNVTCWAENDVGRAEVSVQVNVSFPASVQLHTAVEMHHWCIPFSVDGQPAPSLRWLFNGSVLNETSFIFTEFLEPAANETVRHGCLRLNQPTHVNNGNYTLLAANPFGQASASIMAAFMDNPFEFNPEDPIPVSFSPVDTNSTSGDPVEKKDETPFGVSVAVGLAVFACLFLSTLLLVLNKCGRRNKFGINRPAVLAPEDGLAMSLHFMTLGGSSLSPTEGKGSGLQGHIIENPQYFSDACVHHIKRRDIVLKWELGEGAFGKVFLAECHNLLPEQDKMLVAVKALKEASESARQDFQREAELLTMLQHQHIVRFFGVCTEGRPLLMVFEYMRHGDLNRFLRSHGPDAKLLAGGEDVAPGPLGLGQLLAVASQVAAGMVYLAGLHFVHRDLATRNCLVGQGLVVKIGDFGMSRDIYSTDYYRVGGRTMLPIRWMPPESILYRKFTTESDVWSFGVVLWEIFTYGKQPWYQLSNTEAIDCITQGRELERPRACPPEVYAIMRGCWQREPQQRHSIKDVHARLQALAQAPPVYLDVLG
VEGFR2 (vascular endothelial growth factor receptor 2), wild type, TEL fusion, sequence (P35968 whole entry, the tested form may be a part): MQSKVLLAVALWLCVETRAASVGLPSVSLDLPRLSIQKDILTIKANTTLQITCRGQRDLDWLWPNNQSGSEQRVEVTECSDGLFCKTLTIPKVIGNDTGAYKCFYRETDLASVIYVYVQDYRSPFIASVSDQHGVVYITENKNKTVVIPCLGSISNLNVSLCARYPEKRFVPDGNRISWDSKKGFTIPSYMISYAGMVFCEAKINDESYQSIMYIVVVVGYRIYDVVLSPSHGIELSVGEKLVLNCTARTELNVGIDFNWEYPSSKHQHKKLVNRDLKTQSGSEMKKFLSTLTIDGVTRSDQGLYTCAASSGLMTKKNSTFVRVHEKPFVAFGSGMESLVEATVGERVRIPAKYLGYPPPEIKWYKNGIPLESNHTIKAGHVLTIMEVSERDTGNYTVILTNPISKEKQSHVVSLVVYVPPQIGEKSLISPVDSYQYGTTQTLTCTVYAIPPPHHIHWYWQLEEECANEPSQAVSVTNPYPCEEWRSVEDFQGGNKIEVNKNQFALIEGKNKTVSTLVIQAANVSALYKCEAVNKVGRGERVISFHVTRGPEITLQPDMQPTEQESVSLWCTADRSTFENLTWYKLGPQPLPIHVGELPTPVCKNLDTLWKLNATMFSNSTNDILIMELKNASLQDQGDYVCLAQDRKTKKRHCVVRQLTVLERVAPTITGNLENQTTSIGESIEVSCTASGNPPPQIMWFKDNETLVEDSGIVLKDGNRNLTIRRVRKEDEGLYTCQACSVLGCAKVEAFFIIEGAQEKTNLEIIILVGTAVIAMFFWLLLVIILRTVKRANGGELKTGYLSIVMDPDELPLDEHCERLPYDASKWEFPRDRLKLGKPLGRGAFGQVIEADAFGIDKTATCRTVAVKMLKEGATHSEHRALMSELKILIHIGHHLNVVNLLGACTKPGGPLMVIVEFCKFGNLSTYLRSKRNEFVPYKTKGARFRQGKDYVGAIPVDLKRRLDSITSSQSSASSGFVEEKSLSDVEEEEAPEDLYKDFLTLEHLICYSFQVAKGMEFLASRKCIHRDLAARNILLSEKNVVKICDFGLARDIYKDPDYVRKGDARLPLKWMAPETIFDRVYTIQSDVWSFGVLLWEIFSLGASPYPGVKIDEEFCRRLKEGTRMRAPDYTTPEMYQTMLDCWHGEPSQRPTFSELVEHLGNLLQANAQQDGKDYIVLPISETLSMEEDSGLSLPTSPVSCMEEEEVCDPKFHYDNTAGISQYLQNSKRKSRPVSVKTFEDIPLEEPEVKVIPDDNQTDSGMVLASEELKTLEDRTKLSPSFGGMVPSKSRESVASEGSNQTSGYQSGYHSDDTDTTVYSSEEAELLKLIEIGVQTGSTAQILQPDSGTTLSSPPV
Mast/stem cell growth factor receptor Kit, sequence (P10721 whole entry, the tested form may be a part): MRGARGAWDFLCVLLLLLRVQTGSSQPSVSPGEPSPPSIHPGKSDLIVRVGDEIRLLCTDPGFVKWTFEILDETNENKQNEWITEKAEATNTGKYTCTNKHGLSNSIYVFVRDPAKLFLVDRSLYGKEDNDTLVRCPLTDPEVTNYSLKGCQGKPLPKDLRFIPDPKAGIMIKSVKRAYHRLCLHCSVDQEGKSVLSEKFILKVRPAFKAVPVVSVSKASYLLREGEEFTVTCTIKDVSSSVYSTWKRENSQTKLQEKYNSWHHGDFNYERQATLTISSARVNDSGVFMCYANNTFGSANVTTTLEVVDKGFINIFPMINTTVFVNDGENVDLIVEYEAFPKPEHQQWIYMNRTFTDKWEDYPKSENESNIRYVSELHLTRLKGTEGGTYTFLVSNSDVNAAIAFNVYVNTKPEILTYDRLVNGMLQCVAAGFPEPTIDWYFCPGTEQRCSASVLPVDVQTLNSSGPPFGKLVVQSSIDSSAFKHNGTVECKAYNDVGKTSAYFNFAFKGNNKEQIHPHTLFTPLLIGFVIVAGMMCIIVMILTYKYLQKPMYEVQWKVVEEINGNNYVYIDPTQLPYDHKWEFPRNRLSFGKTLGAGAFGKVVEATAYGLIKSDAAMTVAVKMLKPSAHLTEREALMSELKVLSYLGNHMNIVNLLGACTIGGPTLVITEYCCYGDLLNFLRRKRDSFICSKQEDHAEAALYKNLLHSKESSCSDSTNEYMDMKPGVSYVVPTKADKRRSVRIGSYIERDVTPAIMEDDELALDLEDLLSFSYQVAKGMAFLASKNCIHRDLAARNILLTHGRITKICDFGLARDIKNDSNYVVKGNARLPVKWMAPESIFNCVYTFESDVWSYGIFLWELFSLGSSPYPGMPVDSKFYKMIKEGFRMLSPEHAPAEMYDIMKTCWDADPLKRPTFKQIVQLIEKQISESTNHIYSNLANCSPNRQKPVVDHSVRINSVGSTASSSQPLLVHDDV
Platelet-derived growth factor receptor beta, sequence (P09619 whole entry): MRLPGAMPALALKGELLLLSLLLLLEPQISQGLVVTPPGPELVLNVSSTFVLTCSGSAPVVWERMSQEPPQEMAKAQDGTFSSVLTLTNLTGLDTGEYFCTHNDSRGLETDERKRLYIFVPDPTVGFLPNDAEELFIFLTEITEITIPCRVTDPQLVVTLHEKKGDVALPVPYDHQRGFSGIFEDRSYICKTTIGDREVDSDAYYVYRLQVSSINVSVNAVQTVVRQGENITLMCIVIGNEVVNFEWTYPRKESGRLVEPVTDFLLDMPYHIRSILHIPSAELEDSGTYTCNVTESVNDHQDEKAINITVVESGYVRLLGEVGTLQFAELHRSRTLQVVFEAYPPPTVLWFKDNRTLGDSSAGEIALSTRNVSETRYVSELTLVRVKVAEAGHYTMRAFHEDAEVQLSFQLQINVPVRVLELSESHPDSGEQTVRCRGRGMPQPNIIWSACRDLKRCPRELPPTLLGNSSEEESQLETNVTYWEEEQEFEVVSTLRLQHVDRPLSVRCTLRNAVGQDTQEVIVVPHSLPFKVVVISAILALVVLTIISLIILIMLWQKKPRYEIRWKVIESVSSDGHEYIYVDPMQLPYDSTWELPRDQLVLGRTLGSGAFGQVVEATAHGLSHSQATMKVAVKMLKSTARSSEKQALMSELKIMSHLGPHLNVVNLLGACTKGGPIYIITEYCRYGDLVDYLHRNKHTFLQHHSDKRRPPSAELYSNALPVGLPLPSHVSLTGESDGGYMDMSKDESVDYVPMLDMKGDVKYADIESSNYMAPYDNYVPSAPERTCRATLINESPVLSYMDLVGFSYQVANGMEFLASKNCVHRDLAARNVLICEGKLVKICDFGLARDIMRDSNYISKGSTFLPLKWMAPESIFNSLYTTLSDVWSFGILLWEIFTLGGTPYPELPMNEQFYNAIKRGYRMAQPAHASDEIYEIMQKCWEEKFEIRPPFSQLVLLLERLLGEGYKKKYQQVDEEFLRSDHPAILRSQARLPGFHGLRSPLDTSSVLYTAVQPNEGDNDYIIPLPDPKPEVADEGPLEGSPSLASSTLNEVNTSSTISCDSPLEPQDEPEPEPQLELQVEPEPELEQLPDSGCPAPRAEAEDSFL

- Tmax [1]: 1.5 h
- EC50 [2]: 0.013 µM
- Vd [4]: 9.68 L/kg
- t1/2 [6]: 1.8 min
- EC50 [7]: 0.021 µM
- AUC(0-t) [9]: 0.952 µg·h/mL
- IC50 [11]: 0.0957 µM
- Cmax [12]: 0.131 µg/mL
- GI50 (BaF3 [14]): 0.002 µM
- Tmax [15]: 4.3 h
- t1/2 [16]: 3.4 h
- IC50 [18]: 0.0105 µM
- AUC(0-t) [19]: 1.43 µg·h/mL
- EC50 [21]: 0.026 µM
- CLz/F [22]: 1.302 L/h/kg
- Cmax [23]: 0.363 µg/mL
- GI50 (BaF3 [24]): 0.003 µM
- IC50 [26]: 2.17 µM
SMILES: Cc1nc(NC(=O)CN2CCN(C)CC2)sc1-c1ccc2c(/C=C/c3ccccn3)n[nH]c2c1
- inhibition in vivo at 80 mg/kg/day [3]: 94.7%
- Activity [5]: Non-Toxic
- inhibition in vivo at 40 mg/kg/day (BaF3 [8]): 40.6%
- Activity [10]: Non-Toxic
- inhibition in vivo at 80 mg/kg/day (BaF3 [13]): 87.7%
- Activity (KM12-Luc): Dose-dependent effect
- GI50 at 72 h [17]: 1.18 µM
- inhibition in vivo at 80 mg/kg/day (BaF3 [20]): 67.5%
- Activity [25]: Non-Toxic
- Activity (BaF3 [27]): Dose-dependent effect

From ChEMBL document CHEMBL4765452, “Discovery of (E)-N-(4-methyl-5-(3-(2-(pyridin-2-yl)vinyl)-1H-indazol-6-yl)thiazol-2-yl)-2-(4-methylpiperazin-1-yl)acetamide (IHMT-TRK-284) as a novel orally available type II TRK kinase inhibitor capable of overcoming multiple resistant mutants” (Eur J Med Chem, 2020)
